target: T1, UniProt Q8VF43; conditions: stereoisomer not certain
T1 sequence (whole entry): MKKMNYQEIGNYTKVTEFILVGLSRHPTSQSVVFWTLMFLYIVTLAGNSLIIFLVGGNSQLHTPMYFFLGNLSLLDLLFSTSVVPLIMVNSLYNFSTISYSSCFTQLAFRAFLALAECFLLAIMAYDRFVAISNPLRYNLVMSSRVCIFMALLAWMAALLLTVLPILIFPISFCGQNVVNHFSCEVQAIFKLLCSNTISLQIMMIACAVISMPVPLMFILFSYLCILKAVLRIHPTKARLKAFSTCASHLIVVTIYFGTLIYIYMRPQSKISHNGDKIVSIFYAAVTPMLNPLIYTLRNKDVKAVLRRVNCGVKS
Method in brief: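 Each receptor–molecule pair is labelled responsive or non-responsive (inactive) according to whether the original authors judged the measured signal statistically different from baseline. The data were taken from the main text and supplementary material of published papers and checked for typos and inconsistencies. Assay methods differed by source, with transient luciferase assays in mammalian cell lines being common.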
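Note: active if original authors judged signal statistically different from baseline.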

| Structure (SMILES) | odorant receptor agonist call |
| --- | --- |
| CCc1occc(=O)c1O | inactive |
| COc1nccnc1C(C)C | inactive |
| CCC=CCCC=CC=O | inactive |
| CCCCCCC(=O)OCCCC | inactive |
| CCCCCOC(=O)CC | inactive |
| C=CC(C)=CCC=C(C)CCC=C(C)C | inactive |
| CCCO | inactive |
| CCCC(C)C(=O)OCC (centres undefined) | inactive |
| COc1nccnc1C | inactive |
| CC(=O)C=CC1=C(C)CCCC1(C)C | inactive |
| C=C(C)C1CC=C(C)CC1 (centres undefined) | inactive |
| CSSCc1ccco1 | inactive |
| CC=CC(=O)C1=C(C)CCCC1(C)C | inactive |
| CCCCCC=CCCC=O | inactive |
| COC(OC)c1ccccc1 | inactive |
| CCC(C)O (centres undefined) | inactive |
| CCOC(=O)CC(C)C | inactive |

| Structure (SMILES) | odorant receptor agonist call |
| --- | --- |
| CC(C)=CCCC(C)=CCOC(=O)C(C)C | inactive |
| COc1ccccc1 | inactive |
| CCCCCC(C=O)=Cc1ccccc1 | inactive |
| CC(C)=C1CCC(C)CC1=O (centres undefined) | inactive |
| O=C([O-])CCCCCCC(=O)[O-].[H+].[H+] | inactive |
| CCc1ccc(O)cc1 | inactive |
| CCc1ccccc1O | inactive |
| CC(=O)OCc1ccc2c(c1)OCO2 | inactive |
| O=C(O)CCCCCCCCC(=O)O | inactive |
| CCSSCC | inactive |
| CCCCCC(C)O (centres undefined) | inactive |
| Cc1c(C)c(C)c(C=O)c(C)c1C | inactive |
| CCC=CCCCCC=O | inactive |
| Cc1ccc(C(C)C)cc1 | inactive |
| CCC(C)c1nccnc1OC (centres undefined) | inactive |
| CC1(C)CC(=O)CC(=O)C1 | inactive |
| CCCCCCCCCC=CC=O | inactive |

— the M2OR odorant receptor database
